The subject of assay [1] is Trypanosoma vivax. The assay is described as follows: Antitrypanosomal activity against bloodstream Trypanosoma vivax STIB 719/ ILRAD 560 infected in NMRI mouse assessed as reduction in parasitemia at 10 mg/kg, sc administered for 4 days. In kind it is functional. Also noted: scale not given: the % may be the effect or the level left.
Assay [2] relates to Trypanosoma congolense. In words: Antitrypanosomal activity against bloodstream Trypanosoma congolense IL3000 infected in NMRI mouse assessed as reduction in parasitemia at 10 mg/kg, sc administered once daily for 4 days. In kind it is functional. Also noted: scale not given: the % may be the effect or the level left.
Assay [3] deals with Trypanosoma vivax. In words: Antitrypanosomal activity against bloodstream Trypanosoma vivax STIB 719/ ILRAD 560 infected in NMRI mouse assessed as reduction in parasitemia at 3 mg/kg, sc administered for 4 days. It is filed as functional. Also noted: scale not given: the % may be the effect or the level left. The conditions noted are these: time 4 day.
Assay [4] deals with Trypanosoma congolense. In words: Antitrypanosomal activity against bloodstream Trypanosoma congolense IL3000 infected in NMRI mouse assessed as reduction in parasitemia at 3 mg/kg, sc administered for 4 days. The conditions noted are these: time 4 day. It is filed as functional. Also noted: scale not given: the % may be the effect or the level left.
Assay [5] has as its system Trypanosoma vivax. In words: Antitrypanosomal activity against bloodstream Trypanosoma vivax STIB 719/ ILRAD 560 infected in NMRI mouse assessed as reduction in parasitemia at 3 mg/kg, sc QD for 4 days and measured twice a week for 21 days. Also noted: scale not given: the % may be the effect or the level left. To be noted: time 21 day.
The subject of assay [6] is Trypanosoma vivax. The assay is described as follows: Antitrypanosomal activity against bloodstream Trypanosoma vivax STIB 719/ ILRAD 560 infected in NMRI mouse assessed as reduction in parasitemia at 30 mg/kg, sc administered as single dose and measured twice a week for 21 days. To be noted: time 21 day. In kind it is functional. Also noted: scale not given: the % may be the effect or the level left.

Assay [7] deals with Trypanosoma congolense. The assay is described as follows: Antitrypanosomal activity against bloodstream Trypanosoma congolense KONT 2/133 infected in Friesian-Holstein calf assessed as reduction in parasitemia at 5 mg/kg, sc BID and measured after 3 days. To be noted: time 3.0 day. In kind it is functional, organism-based.
The subject of assay [8] is Trypanosoma brucei brucei. In words: Antitrypanosomal activity against bloodstream Trypanosoma brucei brucei infected in NMRI mouse assessed as parasite growth inhibition at 3 mg/kg, po BID for 4 days. It is filed as functional. Also noted: scale not given: the % may be the effect or the level left. The conditions noted are these: time 4 day.
In assay [9] the test system is Trypanosoma vivax. The assay is described as follows: Antitrypanosomal activity against bloodstream Trypanosoma vivax STIB 719/ ILRAD 560 infected in NMRI mouse assessed as reduction in parasitemia at 10 mg/kg, sc BID for 4 days and measured twice a week for 21 days. Also noted: scale not given: the % may be the effect or the level left. The conditions noted are these: time 21 day. It is filed as functional.

The test system of assay [10] is Trypanosoma vivax. In words: Antitrypanosomal activity against bloodstream Trypanosoma vivax STIB 719/ ILRAD 560 infected in NMRI mouse assessed as reduction in parasitemia at 10 mg/kg, sc administered for 2 days. It is filed as functional. Also noted: scale not given: the % may be the effect or the level left. The conditions noted are these: time 2 day.
Assay [11] has as its system Trypanosoma congolense. The assay is described as follows: Antitrypanosomal activity against bloodstream Trypanosoma congolense IL3000 infected in Fulani Zebu cattle assessed as reduction in parasitemia at 10 mg/kg, IM administered as single dose monitered for 100 days. It is filed as functional, organism-based. To be noted: time 100.0 day. Summed up:
(§1)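 Female Fulani Zebu cattle infected with the named strain received 10 mg/kg of the free base by IM injection. The vehicle was Kolliphor EL, N-methyl pyrrolidone, 2-pyrrolidone and 11% water. Dosing was once or twice 15 h apart. Saline vehicle controls got 0.2 mL/kg twice, 15 h apart. Animals were followed for 100 days after treatment to score cure.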

For assay [12], the system named is Trypanosoma vivax. The assay is described as follows: Antitrypanosomal activity against bloodstream Trypanosoma vivax STIB 719/ ILRAD 560 infected in Fulani Zebu cattle assessed as reduction in parasitemia at 10 mg/kg, IM administered twice daily and measured after for 100 days. In kind it is functional, organism-based. To be noted: time 100.0 day. The method, boiled down: as §1

The subject of assay [13] is Trypanosoma vivax. The assay is described as follows: Antitrypanosomal activity against bloodstream Trypanosoma vivax STIB 719/ ILRAD 560 infected in Fulani Zebu cattle assessed as reduction in parasitemia at 10 mg/kg, IM administered as single dose monitered for 100 days. To be noted: time 100.0 day. It is filed as functional, organism-based. Summed up: as §1
The test system of assay [14] is Trypanosoma congolense. The assay is described as follows: Antitrypanosomal activity against bloodstream Trypanosoma congolense IL3000 infected in NMRI mouse assessed as reduction in parasitemia at 10 to 100 ng/ml administered via sc implanted ALZET osmotic pumps for 48 hrs. It is filed as functional, organism-based. To be noted: dose 10-100 ng/ml.
Assay [15] concerns Trypanosoma vivax. The assay is described as follows: Antitrypanosomal activity against bloodstream Trypanosoma vivax STIB 719/ ILRAD 560 infected in Fulani Zebu cattle assessed as reduction in parasitemia at 10 mg/kg, IM administered twice daily and measured after 4 days. In kind it is functional, organism-based. To be noted: time 4.0 day.

Structures are written as SMILES. The source made the active and inactive calls. The calls are words filed in the database; no cut-off is given here.

Results on 7 compounds are retold here after ChEMBL document CHEMBL5046314, “Repositioning of a Diaminothiazole Series Confirmed to Target the Cyclin-Dependent Kinase CRK12 for Use in the Treatment of African Animal Trypanosomiasis” (J Med Chem, 2022).

As to `CNCc1cc(F)c(C(=O)c2sc(N[C@H]3CC[C@H](NS(=O)(=O)CC(C)C)CC3)nc2N)c(F)c1.Cl`, the Activity in the assay on Trypanosoma vivax [1] (time 4 day) and in the assay on Trypanosoma congolense [2] (time 4 day) was 100% throughout.

In the case of `CC(C)CS(=O)(=O)N[C@H]1CC[C@H](Nc2nc(N)c(C(=O)c3c(Cl)cccc3Cl)s2)CC1`, the Activity in the assay on Trypanosoma vivax [3] and with Trypanosoma congolense [4] was 100% throughout.

`CC(C)CS(=O)(=O)N[C@H]1CC[C@H](Nc2nc(N)c(C(=O)c3c(F)cccc3F)s2)CC1`: the Activity (in the assay with Trypanosoma vivax [5]; in the assay with Trypanosoma vivax [6]; in assay [8]; with Trypanosoma vivax [9]) was 100% in each case. Moreover, the result with Trypanosoma congolense [7] was Active.

As to `CC(C)CS(=O)(=O)N[C@H]1CC[C@H](Nc2nc(N)c(C(=O)c3c(F)cc(CN4CCOCC4)cc3F)s2)CC1`, the outcome in the assay with Trypanosoma vivax [1] (time 4.0 day) and with Trypanosoma congolense [2] (time 4.0 day) was inactive.

For the compound `CC(C)CS(=O)(=O)N[C@H]1CC[C@H](Nc2nc(N)c(C(=O)c3c(F)cc(CN4CCN(C)CC4)cc3F)s2)CC1`, the result in the assay with Trypanosoma vivax [1] (time 4.0 day) was inactive.

As to `CC(C)CS(=O)(=O)N[C@H]1CC[C@H](Nc2nc(N)c(C(=O)c3c(F)cc(CN(C)C)cc3F)s2)CC1`, the Activity in the assay on Trypanosoma vivax [10], in the assay on Trypanosoma vivax [1] (time 4 day), with Trypanosoma vivax [3] and in the assay with Trypanosoma congolense [2] (time 4 day) was 100% in each case. In addition, the result in the assay on Trypanosoma congolense [11], in the assay on Trypanosoma vivax [12], with Trypanosoma vivax [13] and in the assay with Trypanosoma vivax [15] was inactive. Moreover, in the assay with Trypanosoma congolense [14], the result was Active.

As to `CC(C)CS(=O)(=O)N[C@H]1CC[C@H](Nc2nc(N)c(C(=O)c3c(F)cc(CN4CCCC4)cc3F)s2)CC1.Cl`, in the assay on Trypanosoma vivax [1] (time 4 day), the Activity is reported as 100%.
